ChEMBL document CHEMBL1926614, “Substituted thiazoles V. synthesis and antitumor activity of novel thiazolo[2,3-b]quinazoline and pyrido[4,3-d]thiazolo[3,2-a]pyrimidine analogues” (2012)

Legend:
Assay type in all cases: functional
[1] = test system: KM12; assay: Growth inhibition of human KM12 cells at 10 uM after 48 hrs by coulter counting; details: KM12, 48 h, read-out: GI
In short: (§1)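 Single-dose primary screen across the full NCI 60-cell-line panel. Stocks were made in DMSO and diluted in PBS to a final DMSO below 1%. Cultures at 6 × 10⁴ cells/ml were run in duplicate wells alongside PBS/DMSO vehicle controls at 37 °C in humidified 5% CO₂. Data were expressed as percent growth of treated cells.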

[2] = test system: SK-MEL-28; assay: Growth inhibition of human SK-MEL-28 cells at 10 uM after 48 hrs by coulter counting; details: SK-MEL-28, 48 h, read-out: GI; in short: as §1
[3] = test system: M14; assay: Growth inhibition of human M14 cells at 10 uM after 48 hrs by coulter counting; details: M14, 48 h, read-out: GI; in short: as §1
[4] = test system: NCI-H23; assay: Growth inhibition of human NCI-H23 cells at 10 uM after 48 hrs by coulter counting; details: NCI-H23, 48 h, read-out: GI; in short: as §1
[5] = test system: NCI-H522; assay: Growth inhibition of human NCI-H522 cells at 10 uM after 48 hrs by coulter counting; details: NCI-H522, 48 h, read-out: GI; in short: as §1
[6] = test system: LOX IMVI; assay: Growth inhibition of human LOXIMVI cells at 10 uM after 48 hrs by coulter counting; details: read-out: GI; in short: as §1
[7] = test system: NCI/ADR-RES; assay: Growth inhibition of human NCI/ADR-RES cells at 10 uM after 48 hrs by coulter counting; details: read-out: GI; in short: as §1
[8] = test system: HL-60(TB); assay: Growth inhibition of human HL-60(TB) cells at 10 uM after 48 hrs by coulter counting; details: HL-60, 48 h, read-out: GI
In short: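 Test compound was dissolved in DMSO and diluted in phosphate-buffered saline to a final DMSO level below 1%. Dilutions were plated in duplicate with cell culture at 6 × 10⁴ cells/ml. Vehicle controls held PBS and DMSO at matching dilutions. Incubation was at 37 °C, humidified, under 5% CO₂. Data were reported as percent growth of treated cells.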

[9] = test system: HT-29; assay: Growth inhibition of human HT-29 cells at 10 uM after 48 hrs by coulter counting; details: HT-29, 48 h, read-out: GI; in short: as §1
[10] = test system: HCC 2998; assay: Growth inhibition of human HCC2998 cells at 10 uM after 48 hrs by coulter counting; details: HCC 2998, 48 h, read-out: GI; in short: as §1
[11] = test system: UACC-257; assay: Growth inhibition of human UACC257 cells at 10 uM after 48 hrs by coulter counting; details: UACC-257, 48 h, read-out: GI
In short: (§2)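 Single-dose screen in the NCI 60 human tumor cell line panel (nine subpanels). Compounds dissolved in DMSO and diluted in phosphate buffered saline, keeping final DMSO below 1%. Added in duplicate wells to cells at 6 × 10⁴ cells/ml. Controls held PBS and DMSO at matching dilutions. Incubated at 37 °C, humidified, 5% CO₂. Reported as percent growth of treated cells.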

[12] = test system: SK-MEL-2; assay: Growth inhibition of human SK-MEL-2 cells at 10 uM after 48 hrs by coulter counting; details: SK-MEL-2, 48 h, read-out: GI; in short: as §1
[13] = test system: EKVX; assay: Growth inhibition of human EKVX cells at 10 uM after 48 hrs by coulter counting; details: read-out: GI; in short: as §1
[14] = test system: UACC-62; assay: Growth inhibition of human UACC62 cells at 10 uM after 48 hrs by coulter counting; details: UACC-62, 48 h, read-out: GI; in short: as §2
[15] = test system: K562; assay: Growth inhibition of human K562 cells at 10 uM after 48 hrs by coulter counting; details: K562, 48 h, read-out: GI; in short: as §1
[16] = test system: MOLT-4; assay: Growth inhibition of human MOLT4 cells at 10 uM after 48 hrs by coulter counting; details: MOLT-4, 48 h, read-out: GI; in short: as §1
[17] = test system: MCF7; assay: Growth inhibition of human MCF7 cells at 10 uM after 48 hrs by coulter counting; details: MCF7, 48 h, read-out: GI; in short: as §1
[18] = test system: SF-539; assay: Growth inhibition of human SF539 cells at 10 uM after 48 hrs by coulter counting; details: SF-539, 48 h, read-out: GI; in short: as §1
[19] = test system: MDA-MB-435; assay: Growth inhibition of human MDA-MB-435 cells at 10 uM after 48 hrs by coulter counting; details: MDA-MB-435, 48 h, read-out: GI; in short: as §1
[20] = test system: OVCAR-4; assay: Growth inhibition of human OVCAR4 cells at 10 uM after 48 hrs by coulter counting; details: OVCAR-4, 48 h, read-out: GI; in short: as §1
[21] = test system: IGROV-1; assay: Growth inhibition of human IGROV1 cells at 10 uM after 48 hrs by coulter counting; details: IGROV-1, 48 h, read-out: GI; in short: as §1
[22] = Growth inhibition of human NCI-322M cells at 10 uM after 48 hrs by coulter counting; details: read-out: GI; in short: as §1
[23] = test system: A498; assay: Growth inhibition of human A498 cells at 10 uM after 48 hrs by coulter counting; details: A498, 48 h, read-out: GI; in short: as §1
[24] = test system: CAKI-1; assay: Growth inhibition of human Caki1 cells at 10 uM after 48 hrs by coulter counting; details: CAKI-1, 48 h, read-out: GI; in short: as §1
[25] = test system: UO-31; assay: Growth inhibition of human UO31 cells at 10 uM after 48 hrs by coulter counting; details: UO-31, 48 h, read-out: GI; in short: as §2
[26] = test system: BT-549; assay: Growth inhibition of human BT549 cells at 10 uM after 48 hrs by coulter counting; details: BT-549, 48 h, read-out: GI; in short: as §1
[27] = test system: NCI-H226; assay: Growth inhibition of human NCI-H226 cells at 10 uM after 48 hrs by coulter counting; details: NCI-H226, 48 h, read-out: GI; in short: as §1
[28] = test system: HOP-62; assay: Growth inhibition of human HOP62 cells at 10 uM after 48 hrs by coulter counting; details: HOP-62, 48 h, read-out: GI; in short: as §1
[29] = test system: U-251; assay: Growth inhibition of human U251 cells at 10 uM after 48 hrs by coulter counting; details: U-251, 48 h, read-out: GI; in short: as §2
[30] = test system: RPMI-8226; assay: Growth inhibition of human RPMI8226 cells at 10 uM after 48 hrs by coulter counting; details: RPMI-8226, 48 h, read-out: GI; in short: as §1
[31] = test system: SF-295; assay: Growth inhibition of human SF295 cells at 10 uM after 48 hrs by coulter counting; details: SF-295, 48 h, read-out: GI; in short: as §1
[32] = test system: SK-MEL-5; assay: Growth inhibition of human SK-MEL-5 cells at 10 uM after 48 hrs by coulter counting; details: SK-MEL-5, 48 h, read-out: GI; in short: as §1
[33] = test system: SNB-75; assay: Growth inhibition of human SNB75 cells at 10 uM after 48 hrs by coulter counting; details: SNB-75, 48 h, read-out: GI; in short: as §1
[34] = test system: T47D; assay: Growth inhibition of human T47D cells at 10 uM after 48 hrs by coulter counting; details: read-out: GI; in short: as §2
[35] = test system: CCRF-CEM; assay: Growth inhibition of human CCRF-CEM cells at 10 uM after 48 hrs by coulter counting; details: read-out: GI; in short: as §1
[36] = test system: DU-145; assay: Growth inhibition of human DU145 cells at 10 uM after 48 hrs by coulter counting; details: DU-145, 48 h, read-out: GI; in short: as §1
[37] = test system: NCI-H460; assay: Growth inhibition of human NCI-H460 cells at 10 uM after 48 hrs by coulter counting; details: NCI-H460, 48 h, read-out: GI; in short: as §1
[38] = test system: SNB-19; assay: Growth inhibition of human SNB19 cells at 10 uM after 48 hrs by coulter counting; details: SNB-19, 48 h, read-out: GI; in short: as §1
[39] = test system: SF-268; assay: Growth inhibition of human SF268 cells at 10 uM after 48 hrs by coulter counting; details: SF-268, 48 h, read-out: GI; in short: as §1
[40] = test system: A549; assay: Growth inhibition of human A549 cells at 10 uM after 48 hrs by coulter counting; details: A549, 48 h, read-out: GI; in short: as §1
[41] = test system: HCT-116; assay: Growth inhibition of human HCT116 cells at 10 uM after 48 hrs by coulter counting; details: HCT-116, 48 h, read-out: GI; in short: as §1
[42] = test system: ACHN; assay: Growth inhibition of human ACHN cells at 10 uM after 48 hrs by coulter counting; details: read-out: GI; in short: as §1

Measured: inhibition of growth at 10 µM

COc1ccc(/C=C2\CCCC3=C2N=C2SC=CN2C3c2ccc(OC)c(OC)c2)cc1OC (configuration not stated)
10.3%: [5]
14.9%: [10]
10.5%: [11]
12.4%: [33]
27.9%: [25]
17.5%: [8]
16.4%: [6]
> 10%: all other assays above
